From ChEMBL document CHEMBL3124900, “Discovery and early clinical evaluation of BMS-605339, a potent and orally efficacious tripeptidic acylsulfonamide NS3 protease inhibitor for the treatment of hepatitis C virus infection” (J Med Chem, 2014)

Columns and labels:
Hepatitis C virus = assay: Antiviral activity against Hepatitis C virus genotype 1b Con1 after 4 days by cell-based replicon assay; type: functional, organism-based, Hepacivirus hominis; details: isolate Con1, 96 h
[1] = Inhibition of Hepatitis C virus genotype 1a H77 recombinant NS3/4A protease expressed in Escherichia coli BL21 (DE3) cell using Ac-Asp-Glu-Asp(EDANS)-Glu-Glu-Abu[C(O)-O]-Ala-Ser-Lys(DABCYL)-NH2 as substrate by FRET assay; parameters: species or system Hepatitis C virus (isolate H77)
Liver = assay: Drug uptake in intraduodenally dosed Sprague-Dawley rat liver measured per gm of tissue over 4 hrs by LC/MS/MS analysis; type: ADME, organism-based; details: in vivo, other
In short: (§1)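 Abbreviated rat screen: surgically prepared rats were dosed intraduodenally. Plasma was sampled over 4 h, and liver was collected at the 4 h end point. Plasma was precipitated with two volumes of ACN plus internal standard. Liver was weighed and homogenized in 2 volumes of 20% Hanks buffered salt solution/80% ACN. Both were quantified by LC/MS/MS.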

[2] = AUC in intraduodenally dosed Sprague-Dawley rat plasma measured over 4 hrs by LC/MS/MS analysis; type: ADME, organism-based; parameters: time < 4 hr, route intraduodenal; details: Sprague-Dawley, plasma; in short: as §1
[3] = Cytotoxicity against human HuH7 cells; type: cell-based; details: Huh-7 cells

| EC50 (Hepatitis C virus) [nM] | IC50 [1] [nM] | Drug uptake (Liver) [ng] | AUC at 4 h [2] [µM·h] | Structure (SMILES) | CC50 [3] [nM] |
| --- | --- | --- | --- | --- | --- |
| 133 | 6 | – | – | C=C[C@@H]1C[C@]1(NC(=O)[C@@H]1C[C@@H](Oc2cc(-c3ccccc3)nc3cc(OC)ccc23)CN1C(=O)[C@@H](NC(=O)OC(C)(C)C)C(C)(C)C)C(=O)NS(=O)(=O)CC | – |
| 18 | 2 | 2319 | 0.11 | C=C[C@@H]1C[C@]1(NC(=O)[C@@H]1C[C@@H](Oc2ncnc3cc(OC)ccc23)CN1C(=O)[C@@H](NC(=O)OC(C)(C)C)C(C)(C)C)C(=O)NS(=O)(=O)C1CC1 | > 100000 |
| 97 | 19 | – | – | C=C[C@@H]1C[C@]1(NC(=O)[C@@H]1C[C@@H](Oc2cc(-c3ccccc3)nc3cc(OC)ccc23)CN1C(=O)[C@@H](NC(=O)OC(C)(C)C)C(C)(C)C)C(=O)NS(=O)(=O)C(C)C | – |
| 210 | 149 | – | – | C=C[C@@H]1C[C@]1(NC(=O)[C@@H]1C[C@@H](Oc2cc(-c3ccccc3)nc3cc(OC)ccc23)CN1C(=O)[C@@H](NC(=O)OC(C)(C)C)C(C)(C)C)C(=O)NS(=O)(=O)C1CCCCC1 | – |
| 29 | 7 | – | – | C=C[C@@H]1C[C@]1(NC(=O)[C@@H]1C[C@@H](Oc2cc(-c3ccccc3)nc3cc(OC)ccc23)CN1C(=O)[C@@H](NC(=O)OC(C)(C)C)C(C)(C)C)C(=O)NS(=O)(=O)C1CCC1 | – |
| 32 | 1 | 156 | 0.009 | C=C[C@@H]1C[C@]1(NC(=O)[C@@H]1C[C@@H](Oc2cc(-c3ccccc3)nc3cc(OC)ccc23)CN1C(=O)[C@@H](NC(=O)OC)C(C)(C)C)C(=O)NS(=O)(=O)C1CC1 | – |
| 42 | 2 | 1205 | 0.38 | C=C[C@@H]1C[C@]1(NC(=O)[C@@H]1C[C@@H](Oc2cncc3cc(OC)ccc23)CN1C(=O)[C@@H](NC(=O)OC(C)(C)C)C(C)(C)C)C(=O)NS(=O)(=O)C1CC1 | > 100000 |
| 600 | 36 | – | – | C=C[C@@H]1C[C@]1(NC(=O)[C@@H]1C[C@@H](Oc2cc(-c3ccccc3)nc3cc(OC)ccc23)CN1C(=O)[C@@H](NC(=O)OC(C)(C)C)C(C)(C)C)C(=O)NS(C)(=O)=O | – |
| 170 | 71 | – | – | C=C[C@@H]1C[C@]1(NC(=O)[C@@H]1C[C@@H](Oc2cc(-c3ccccc3)nc3cc(OC)ccc23)CN1C(=O)[C@@H](NC(=O)OC(C)(C)C)C(C)(C)C)C(=O)NS(=O)(=O)C1CCCC1 | – |
| 268 | 23 | 52094 | 0.279 | C=C[C@@H]1C[C@]1(NC(=O)[C@@H]1C[C@@H](Oc2ccc3ccccc3n2)CN1C(=O)[C@@H](NC(=O)OC(C)(C)C)C(C)(C)C)C(=O)NS(=O)(=O)C1CC1 | – |
| 267 | 10 | 319 | – | C=C[C@@H]1C[C@]1(NC(=O)[C@@H]1C[C@@H](Oc2ccnc(-c3ccccc3)c2)CN1C(=O)[C@@H](NC(=O)OC(C)(C)C)C(C)(C)C)C(=O)NS(=O)(=O)C1CC1 | – |
| 26 | 5 | 620 | 0.015 | C=C[C@@H]1C[C@]1(NC(=O)[C@@H]1C[C@@H](Oc2ccnc3cc(OC)ccc23)CN1C(=O)[C@@H](NC(=O)OC(C)(C)C)C(C)(C)C)C(=O)NS(=O)(=O)C1CC1 | – |
| 4 | 1 | 72910 | 1.11 | C=C[C@@H]1C[C@]1(NC(=O)[C@@H]1C[C@@H](Oc2nc(-c3ccccc3)cc3cc(OC)ccc23)CN1C(=O)[C@@H](NC(=O)OC(C)(C)C)C(C)(C)C)C(=O)NS(=O)(=O)C1CC1 | 13000 |
| 20 | 8 | – | – | C=C[C@@H]1C[C@]1(NC(=O)[C@@H]1C[C@@H](Oc2cc(-c3ccccc3)nc3cc(OC)ccc23)CN1C(=O)[C@@H](NC(=O)OC(C)(C)C)C(C)(C)C)C(=O)NS(=O)(=O)c1ccccc1 | – |
| 860 | 30 | – | – | C=C[C@@H]1C[C@]1(NC(=O)[C@@H]1C[C@@H](Oc2cc(-c3ccccc3)nc3cc(OC)ccc23)CN1C(=O)[C@@H](N)C(C)(C)C)C(=O)NS(=O)(=O)C1CC1 | – |
| – | 5000 | 3058 | 0.25 | C=C[C@@H]1C[C@]1(NC(=O)[C@@H]1C[C@H](Oc2nccc3cc(OC)ccc23)CN1C(=O)[C@@H](NC(=O)OC(C)(C)C)C(C)(C)C)C(=O)NS(=O)(=O)C1CC1 | – |
| 893 | 16 | – | – | C=C[C@@H]1C[C@]1(NC(=O)[C@@H]1C[C@@H](Oc2cc(-c3ccccc3)nc3cc(OC)ccc23)CN1C(=O)CNC(=O)OC(C)(C)C)C(=O)NS(=O)(=O)C1CC1 | – |
| 9 | 3 | – | – | C=C[C@@H]1C[C@]1(NC(=O)[C@@H]1C[C@@H](Oc2nc(-c3ccccc3)cc3ccccc23)CN1C(=O)[C@@H](NC(=O)OC(C)(C)C)C(C)(C)C)C(=O)NS(=O)(=O)C1CC1 | 12000 |
| 437 | 12 | – | – | COc1ccc2c(O[C@@H]3C[C@@H](C(=O)NC4(C(=O)NS(=O)(=O)C5CC5)CC4)N(C(=O)[C@@H](NC(=O)OC(C)(C)C)C(C)(C)C)C3)cc(-c3ccccc3)nc2c1 | – |

Continued, molecule first:

| Structure (SMILES) | EC50 (Hepatitis C virus) [nM] | IC50 [1] [nM] | Drug uptake (Liver) [ng] | AUC at 4 h [2] [µM·h] | CC50 [3] [nM] |
| --- | --- | --- | --- | --- | --- |
| C=C[C@@H]1C[C@]1(NC(=O)[C@@H]1C[C@@H](Oc2nccc3cc(C#N)ccc23)CN1C(=O)[C@@H](NC(=O)OC(C)(C)C)C(C)(C)C)C(=O)NS(=O)(=O)C1CC1 | 586 | 4 | – | – | > 100000 |
| C=C[C@@H]1C[C@]1(NC(=O)[C@@H]1C[C@@H](Oc2nccc3ccc(C)cc23)CN1C(=O)[C@@H](NC(=O)OC(C)(C)C)C(C)(C)C)C(=O)NS(=O)(=O)C1CC1 | 100 | 7 | – | – | 86000 |
| C=C[C@@H]1C[C@]1(NC(=O)[C@@H]1C[C@@H](Oc2ccncc2)CN1C(=O)[C@@H](NC(=O)OC(C)(C)C)C(C)(C)C)C(=O)NS(=O)(=O)C1CC1 | 25000 | 84 | – | – | – |
| C=C[C@@H]1C[C@]1(NC(=O)[C@@H]1C[C@@H](Oc2nccc3c(C)cccc23)CN1C(=O)[C@@H](NC(=O)OC(C)(C)C)C(C)(C)C)C(=O)NS(=O)(=O)C1CC1 | 40 | 5 | 160300 | 6.36 | 89000 |
| C=C[C@@H]1C[C@]1(NC(=O)[C@@H]1C[C@@H](Oc2nccc3cc(O)ccc23)CN1C(=O)[C@@H](NC(=O)OC(C)(C)C)C(C)(C)C)C(=O)NS(=O)(=O)C1CC1 | 67 | 3 | – | – | > 100000 |
| C=C[C@@H]1C[C@]1(NC(=O)[C@@H]1C[C@@H](Oc2nccc3cc(OCC)ccc23)CN1C(=O)[C@@H](NC(=O)OC(C)(C)C)C(C)(C)C)C(=O)NS(=O)(=O)C1CC1 | 12 | 3 | 14630 | 1.83 | 74000 |
| C=C[C@@H]1C[C@]1(NC(=O)[C@@H]1C[C@@H](Oc2nccc3cc(N4CCOCC4)ccc23)CN1C(=O)[C@@H](NC(=O)OC(C)(C)C)C(C)(C)C)C(=O)NS(=O)(=O)C1CC1 | 26 | 3 | 1018 | 0.46 | > 100000 |
| C=C[C@@H]1C[C@]1(NC(=O)[C@@H]1C[C@@H](Oc2nccc3cc(C)ccc23)CN1C(=O)[C@@H](NC(=O)OC(C)(C)C)C(C)(C)C)C(=O)NS(=O)(=O)C1CC1 | 100 | 4 | – | – | 92000 |
| C=C[C@@H]1C[C@]1(NC(=O)[C@@H]1C[C@@H](Oc2ncc(Cl)c3ccccc23)CN1C(=O)[C@@H](NC(=O)OC(C)(C)C)C(C)(C)C)C(=O)NS(=O)(=O)C1CC1 | 41 | 8 | – | – | 45000 |
| C=C[C@@H]1C[C@]1(NC(=O)[C@@H]1C[C@@H](Oc2ncc(C)c3ccccc23)CN1C(=O)[C@@H](NC(=O)OC(C)(C)C)C(C)(C)C)C(=O)NS(=O)(=O)C1CC1 | 50 | 1 | 97240 | 0.2 | 71000 |
| C=C[C@@H]1C[C@]1(NC(=O)[C@@H]1C[C@@H](Oc2nccc3c(F)cccc23)CN1C(=O)[C@@H](NC(=O)OC(C)(C)C)C(C)(C)C)C(=O)NS(=O)(=O)C1CC1 | 94 | 55 | – | – | > 100000 |
| C=C[C@@H]1C[C@]1(NC(=O)[C@@H]1C[C@@H](Oc2nccc3cc(C(C)(C)C)ccc23)CN1C(=O)[C@@H](NC(=O)OC(C)(C)C)C(C)(C)C)C(=O)NS(=O)(=O)C1CC1 | 209 | 31 | – | – | 15000 |
| C=C[C@@H]1C[C@]1(NC(=O)[C@@H]1C[C@@H](Oc2nccc3cc(Cl)ccc23)CN1C(=O)[C@@H](NC(=O)OC(C)(C)C)C(C)(C)C)C(=O)NS(=O)(=O)C1CC1 | 833 | 36 | – | – | 44000 |
| C=C[C@@H]1C[C@]1(NC(=O)[C@@H]1C[C@@H](Oc2nccc3cccc(C)c23)CN1C(=O)[C@@H](NC(=O)OC(C)(C)C)C(C)(C)C)C(=O)NS(=O)(=O)C1CC1 | 500 | 149 | – | – | > 100000 |
| C=C[C@@H]1C[C@]1(NC(=O)[C@@H]1C[C@@H](Oc2nccc3cc(-n4cccn4)ccc23)CN1C(=O)[C@@H](NC(=O)OC(C)(C)C)C(C)(C)C)C(=O)NS(=O)(=O)C1CC1 | 64 | 4 | – | – | 94000 |
| C=C[C@@H]1C[C@]1(NC(=O)[C@@H]1C[C@@H](Oc2nccc3cc(C(=O)N(C)C)ccc23)CN1C(=O)[C@@H](NC(=O)OC(C)(C)C)C(C)(C)C)C(=O)NS(=O)(=O)C1CC1 | 11000 | 476 | – | – | > 100000 |
| C=C[C@@H]1C[C@]1(NC(=O)[C@@H]1C[C@@H](Oc2nccc3c(N4CCOCC4)cccc23)CN1C(=O)[C@@H](NC(=O)OC(C)(C)C)C(C)(C)C)C(=O)NS(=O)(=O)C1CC1 | 966 | 96 | – | – | > 100000 |
